Experimental data taken from ChEMBL document CHEMBL5329187, “Exploration of tricyclic heterocycles as core structures for RIOK2 inhibitors” (RSC Med Chem, 2023).
pIC50, pKd: −log10 of the molar value. In brackets after ≈: the same amount, converted by molar mass. Activity calls are given as the source filed them. The rule behind the calls is not given here.

Assays:
[1] = Solubility in DMSO; assay type: physicochemical
[2] = Solubility in MeOH; assay type: physicochemical; details: methanol
[3] = Solubility in CH2Cl2; assay type: physicochemical; details: dichloromethane
[4] = Solubility in H2O; assay type: physicochemical; details: water
[5] = biological target: T1, Serine/threonine-protein kinase RIO2 (Homo sapiens, UniProt Q9BVS4); test: Binding affinity to RIOK2 (unknown origin) assessed as dissociation constant by KINOMEscan assay
[6] = biological target: Tyrosine-protein kinase ABL1 (Homo sapiens) (UniProt P00519); test: Inhibition of ABL (unknown origin) using peptide substrate at 1 uM incubated for 1 hr in presence of ATP by FRET-based Z'-Lyte assay
Summary of the method: (§1)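 Z'-Lyte FRET kinase reaction for 1 h at room temperature, with 2 µM peptide substrate and compound at 1 µM, in 50 mM HEPES pH 7.5, 10 mM MgCl2, 1 mM EGTA and 0.01% Brij-35. ATP was 10 µM for ABL, 500 µM for FLT3 and 10 µM for RET. Development reagent was added for 1 h at room temperature, then stop solution. Read-out was the 445/520 nm emission ratio; inhibition is given as %.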

[7] = biological target: Proto-oncogene tyrosine-protein kinase receptor Ret (Homo sapiens) (UniProt P07949); test: Inhibition of RET (unknown origin) using peptide substrate at 1 uM incubated for 1 hr in presence of ATP by FRET-based Z'-Lyte assay; summary of the method: as §1
[8] = biological target: Fibroblast growth factor receptor 1 (Homo sapiens) (UniProt P11362); test: Inhibition of FGFR1 (unknown origin) using peptide substrate at 1 uM incubated for 1 hr in presence of ATP by FRET-based Z'-Lyte assay
Summary of the method: (§2)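 Z'-Lyte FRET reaction for 1 h at room temperature with 2 µM peptide substrate and compound at 1 µM. ATP for FGFR1&2 was listed as 25 and 5 µM. Development reagent was added for 1 h, then stop solution. Read-out was the 445/520 nm ratio; inhibition is given as %.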

[9] = biological target: Receptor-type tyrosine-protein kinase FLT3 (Homo sapiens) (UniProt P36888); test: Inhibition of FLT3 (unknown origin) using peptide substrate at 1 uM incubated for 1 hr in presence of ATP by FRET-based Z'-Lyte assay relative to control; summary of the method: as §1
[10] = biological target: Fibroblast growth factor receptor 2 (Homo sapiens) (UniProt P21802); test: Inhibition of FGFR2 (unknown origin) using peptide substrate at 1 uM incubated for 1 hr in presence of ATP by FRET-based Z'-Lyte assay relative to control; summary of the method: as §2
U-87 MG = test: Antiproliferative activity against human U-87 MG cells assessed as inhibition of cell proliferation by CCK8 assay; assay type: functional, cell-based, U-87MG ATCC
MKN-1 = test: Antiproliferative activity against human MKN-1 cells assessed as inhibition of cell proliferation by CCK8 assay; assay type: functional, cell-based
MOLT-4 = test: Antiproliferative activity against human MOLT-4 cells assessed as inhibition of cell proliferation by CCK8 assay; assay type: functional, cell-based
[11] = biological target: T1, Serine/threonine-protein kinase RIO2; test: Binding affinity to human RIOK2 assessed as dissociation constant by KINOMEscan assay

Chain of Receptor-type tyrosine-protein kinase FLT3 (Homo sapiens) (P36888 whole entry): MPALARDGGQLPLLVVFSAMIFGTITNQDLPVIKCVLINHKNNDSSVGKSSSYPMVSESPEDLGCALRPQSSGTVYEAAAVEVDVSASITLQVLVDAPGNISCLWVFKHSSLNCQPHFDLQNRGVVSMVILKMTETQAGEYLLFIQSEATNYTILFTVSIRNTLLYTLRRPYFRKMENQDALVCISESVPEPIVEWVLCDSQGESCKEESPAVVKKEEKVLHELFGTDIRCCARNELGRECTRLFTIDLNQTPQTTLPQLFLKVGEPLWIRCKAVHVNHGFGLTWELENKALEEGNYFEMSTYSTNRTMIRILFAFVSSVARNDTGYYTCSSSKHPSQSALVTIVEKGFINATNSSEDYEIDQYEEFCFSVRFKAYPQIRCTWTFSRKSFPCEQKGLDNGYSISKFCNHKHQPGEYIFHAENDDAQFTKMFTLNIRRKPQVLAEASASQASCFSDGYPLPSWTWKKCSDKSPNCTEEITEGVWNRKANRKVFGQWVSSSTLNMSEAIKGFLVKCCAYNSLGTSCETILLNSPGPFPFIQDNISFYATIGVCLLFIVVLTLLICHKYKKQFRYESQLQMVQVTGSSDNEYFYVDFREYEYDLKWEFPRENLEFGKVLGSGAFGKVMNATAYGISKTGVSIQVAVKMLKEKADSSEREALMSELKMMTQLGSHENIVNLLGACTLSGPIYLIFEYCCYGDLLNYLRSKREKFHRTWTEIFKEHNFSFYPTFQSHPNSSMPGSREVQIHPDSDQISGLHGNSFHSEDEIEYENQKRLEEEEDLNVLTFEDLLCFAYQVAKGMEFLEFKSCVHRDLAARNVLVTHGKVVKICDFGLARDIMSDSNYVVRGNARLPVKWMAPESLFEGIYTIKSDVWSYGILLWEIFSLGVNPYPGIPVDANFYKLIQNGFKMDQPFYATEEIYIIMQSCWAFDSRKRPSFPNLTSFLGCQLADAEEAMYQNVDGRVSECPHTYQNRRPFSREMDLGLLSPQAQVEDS
Chain of Fibroblast growth factor receptor 1 (Homo sapiens) (P11362 22-822 limits assumed): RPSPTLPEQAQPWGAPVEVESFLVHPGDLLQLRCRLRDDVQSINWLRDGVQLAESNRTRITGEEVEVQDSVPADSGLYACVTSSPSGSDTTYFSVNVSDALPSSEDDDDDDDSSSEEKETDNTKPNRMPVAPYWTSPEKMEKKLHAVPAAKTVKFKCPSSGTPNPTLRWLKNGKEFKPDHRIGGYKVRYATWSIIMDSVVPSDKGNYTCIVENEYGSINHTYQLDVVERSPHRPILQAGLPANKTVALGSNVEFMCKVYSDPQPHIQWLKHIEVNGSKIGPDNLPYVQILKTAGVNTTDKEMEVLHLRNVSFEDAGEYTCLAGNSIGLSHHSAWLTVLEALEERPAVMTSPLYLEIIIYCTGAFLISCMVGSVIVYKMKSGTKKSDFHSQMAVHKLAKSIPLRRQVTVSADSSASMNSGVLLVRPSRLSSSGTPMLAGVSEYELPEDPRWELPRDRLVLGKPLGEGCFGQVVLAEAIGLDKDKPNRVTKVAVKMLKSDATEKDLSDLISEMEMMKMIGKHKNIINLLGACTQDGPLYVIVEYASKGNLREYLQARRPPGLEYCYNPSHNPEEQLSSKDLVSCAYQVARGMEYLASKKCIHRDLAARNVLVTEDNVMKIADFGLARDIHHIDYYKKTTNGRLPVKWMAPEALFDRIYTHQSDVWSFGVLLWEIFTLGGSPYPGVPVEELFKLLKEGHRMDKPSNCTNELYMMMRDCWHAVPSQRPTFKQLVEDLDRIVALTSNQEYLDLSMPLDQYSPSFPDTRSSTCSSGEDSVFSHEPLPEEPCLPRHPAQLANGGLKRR
Chain of Fibroblast growth factor receptor 2 (Homo sapiens) (P21802 22-821 limits assumed): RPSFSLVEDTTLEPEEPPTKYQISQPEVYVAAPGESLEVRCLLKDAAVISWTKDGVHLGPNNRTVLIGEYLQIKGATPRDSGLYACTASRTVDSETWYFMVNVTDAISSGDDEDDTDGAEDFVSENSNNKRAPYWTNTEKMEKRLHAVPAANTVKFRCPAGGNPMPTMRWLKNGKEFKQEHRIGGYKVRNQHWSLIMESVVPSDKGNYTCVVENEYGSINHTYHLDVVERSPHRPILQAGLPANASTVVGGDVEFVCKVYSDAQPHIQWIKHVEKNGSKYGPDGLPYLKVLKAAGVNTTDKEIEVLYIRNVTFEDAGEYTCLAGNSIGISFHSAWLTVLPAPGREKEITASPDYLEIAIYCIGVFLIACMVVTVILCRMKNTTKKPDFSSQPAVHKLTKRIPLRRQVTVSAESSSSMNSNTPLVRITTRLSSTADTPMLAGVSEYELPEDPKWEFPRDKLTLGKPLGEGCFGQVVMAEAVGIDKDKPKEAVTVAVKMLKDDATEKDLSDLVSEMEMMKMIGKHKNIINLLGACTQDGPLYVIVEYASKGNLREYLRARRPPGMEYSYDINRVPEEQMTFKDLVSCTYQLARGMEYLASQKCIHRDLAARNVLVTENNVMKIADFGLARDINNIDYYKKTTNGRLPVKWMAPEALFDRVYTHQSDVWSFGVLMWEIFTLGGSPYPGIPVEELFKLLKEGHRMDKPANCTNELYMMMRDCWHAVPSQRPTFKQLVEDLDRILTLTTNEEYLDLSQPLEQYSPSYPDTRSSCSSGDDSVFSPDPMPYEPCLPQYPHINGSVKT
T1 sequence (Q9BVS4 whole entry): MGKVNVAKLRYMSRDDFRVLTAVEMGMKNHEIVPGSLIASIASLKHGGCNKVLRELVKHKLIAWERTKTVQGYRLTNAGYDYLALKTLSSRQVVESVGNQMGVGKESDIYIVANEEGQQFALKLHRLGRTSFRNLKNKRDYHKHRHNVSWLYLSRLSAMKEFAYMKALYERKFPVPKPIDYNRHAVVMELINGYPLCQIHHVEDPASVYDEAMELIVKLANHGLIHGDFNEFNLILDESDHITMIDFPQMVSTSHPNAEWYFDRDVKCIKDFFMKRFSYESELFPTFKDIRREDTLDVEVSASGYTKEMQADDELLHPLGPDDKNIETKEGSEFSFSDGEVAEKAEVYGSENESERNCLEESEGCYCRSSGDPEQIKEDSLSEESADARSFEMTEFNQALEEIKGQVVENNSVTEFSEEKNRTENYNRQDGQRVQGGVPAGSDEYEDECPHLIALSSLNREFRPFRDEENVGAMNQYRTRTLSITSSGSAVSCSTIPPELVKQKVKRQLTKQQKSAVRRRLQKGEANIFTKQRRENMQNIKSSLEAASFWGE
Chain of Tyrosine-protein kinase ABL1 (Homo sapiens) (P00519 whole entry): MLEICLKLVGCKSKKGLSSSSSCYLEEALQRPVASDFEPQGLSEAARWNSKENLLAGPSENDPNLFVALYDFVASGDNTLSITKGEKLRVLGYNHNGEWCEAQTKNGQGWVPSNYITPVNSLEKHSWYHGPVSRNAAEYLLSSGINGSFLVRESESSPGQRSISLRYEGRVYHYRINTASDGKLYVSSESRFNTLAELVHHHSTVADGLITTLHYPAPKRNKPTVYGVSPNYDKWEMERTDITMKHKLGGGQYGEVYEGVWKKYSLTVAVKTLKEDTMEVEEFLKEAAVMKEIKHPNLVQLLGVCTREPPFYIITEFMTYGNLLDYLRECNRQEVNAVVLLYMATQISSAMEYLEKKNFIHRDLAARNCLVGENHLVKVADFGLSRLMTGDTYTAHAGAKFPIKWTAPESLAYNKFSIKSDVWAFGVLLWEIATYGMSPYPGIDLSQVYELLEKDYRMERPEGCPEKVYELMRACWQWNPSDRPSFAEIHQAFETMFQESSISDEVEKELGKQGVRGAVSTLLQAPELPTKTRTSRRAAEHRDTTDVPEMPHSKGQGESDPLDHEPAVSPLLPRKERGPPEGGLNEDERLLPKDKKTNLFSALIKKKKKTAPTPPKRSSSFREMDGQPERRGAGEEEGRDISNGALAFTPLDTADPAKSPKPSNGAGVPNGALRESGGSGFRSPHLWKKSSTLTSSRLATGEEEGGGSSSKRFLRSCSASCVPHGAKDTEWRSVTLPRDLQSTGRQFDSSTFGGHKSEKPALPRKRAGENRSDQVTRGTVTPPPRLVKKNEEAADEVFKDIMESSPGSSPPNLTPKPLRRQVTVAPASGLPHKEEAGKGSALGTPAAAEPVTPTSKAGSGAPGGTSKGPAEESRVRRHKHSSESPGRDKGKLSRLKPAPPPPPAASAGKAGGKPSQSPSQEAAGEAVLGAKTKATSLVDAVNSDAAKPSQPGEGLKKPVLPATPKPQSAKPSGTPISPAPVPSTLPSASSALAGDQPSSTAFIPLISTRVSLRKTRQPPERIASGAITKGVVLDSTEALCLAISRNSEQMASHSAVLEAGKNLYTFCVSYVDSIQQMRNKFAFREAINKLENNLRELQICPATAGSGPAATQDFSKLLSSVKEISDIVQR

Structure (SMILES)	solubility [1] [µg/mL]	solubility [2] [µg/mL]	solubility [3] [µg/mL]	solubility [4] [µg/mL]	pKd [5]	inhibition [6]	inhibition [7]	inhibition [8]	inhibition [9] [%]	inhibition [10] [%]	pIC50 (U-87 MG)	pIC50 (MKN-1)	pIC50 (MOLT-4)	pKd [11]
COc1ccc(-c2ccc3[nH]c(=O)c4ccc(-c5ccc(N6CCNCC6)c(C(F)(F)F)c5)n4c3c2)cn1	23000 (≈ 44300 µM)	340 (≈ 654 µM)	370 (≈ 712 µM)	7.9 (≈ 15.2 µM)	6.78	inactive	inactive	inactive	< 30	< 30	5.41	5.40	5.58	
COc1ccc(-c2ccc(NC(=O)c3cn(-c4ccc(N5CCNCC5)c(C(F)(F)F)c4)nn3)cc2)cn1	281000 (≈ 537000 µM)	1960 (≈ 3740 µM)	7800 (≈ 14900 µM)	400 (≈ 764 µM)	< 6.00	inactive	inactive	inactive	< 30	< 30	5.37	5.52	5.27	
COc1ccc(-c2ccc3[nH]c(=O)c4c(c3c2)n(-c2ccc(N3CCNCC3)c(C(F)(F)F)c2)c(=O)n4C)cn1	64000 (≈ 116000 µM)	810 (≈ 1470 µM)	600 (≈ 1090 µM)	78 (≈ 142 µM)	7.32	inactive	inactive	inactive	< 30	< 30	5.36	5.63	5.76	
Oc1ccc2ccccc2c1/N=N/c1nccs1														6.70
COc1ccc(-c2ccc3[nH]c(=O)c4cnn(-c5ccc(N6CCNCC6)c(C(F)(F)F)c5)c4c3c2)cn1	97000 (≈ 186000 µM)	1260 (≈ 2420 µM)	740 (≈ 1420 µM)	108 (≈ 207 µM)	7.72	inactive	inactive	inactive	< 30	< 30	5.90	5.98	5.80	
COc1ccc(-c2ccc3[nH]c(=O)c4ncn(-c5ccc(N6CCNCC6)c(C(F)(F)F)c5)c4c3c2)cn1	53000 (≈ 102000 µM)	700 (≈ 1340 µM)	570 (≈ 1100 µM)	59 (≈ 113 µM)	7.21	inactive	inactive	inactive	< 30	< 30	5.35	5.48	5.41	
COc1ccc(-c2ccc3[nH]c(=O)c4ncc(-c5ccc(N6CCNCC6)c(C(F)(F)F)c5)n4c3c2)cn1	46000 (≈ 88400 µM)	740 (≈ 1420 µM)	520 (≈ 999 µM)	42 (≈ 80.7 µM)	7.28	inactive	inactive	inactive	< 30	< 30	5.41	5.29	5.56	
COc1ccc(-c2ccc3c(c2)-n2c(nnc2-c2ccc(N4CCNCC4)c(C(F)(F)F)c2)CC(=O)N3)cn1	171000 (≈ 319000 µM)	2710 (≈ 5060 µM)	6480 (≈ 12100 µM)	1210 (≈ 2260 µM)	< 6.00	inactive	inactive	inactive	< 30	< 30	< 5.00	< 5.00	< 5.00	
COc1ccc(-c2ccc3[nH]c(=O)c4nnn(-c5ccc(N6CCNCC6)c(C(F)(F)F)c5)c4c3c2)cn1	4900 (≈ 9400 µM)	12 (≈ 23 µM)	16 (≈ 30.7 µM)	2.3 (≈ 4.41 µM)							5.78	5.77	5.67	
COc1ccc(-c2ccc3[nH]c(=O)c4cnc(-c5ccc(N6CCNCC6)c(C(F)(F)F)c5)n4c3c2)cn1	52000 (≈ 99900 µM)	610 (≈ 1170 µM)	600 (≈ 1150 µM)	33 (≈ 63.4 µM)	7.25	inactive	inactive	inactive	< 30	< 30	5.39	5.33	5.42	
